The source made the active and inactive calls. The rule behind the calls is not given here.
What was measured:
NCI-H1703 [1] = assay: Antiproliferative activity against human NCI-H1703 cells expressing FASN assessed as growth inhibition at 25 uM after 72 hrs by MTS assay relative to control; format: functional; conditions: NCI-H1703, 72 h
In short: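 H1703 cells were treated with a single 25 µM concentration for 72 h. Viability was measured by MTS at 490 nm, with 0.1% DMSO and media-only correction, relative to untreated control. Mean ± SD of n = 3 independent determinations, unpaired t test against control.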

NCI-H1650 = assay: Antiproliferative activity against human NCI-H1650 cells expressing FASN assessed as reduction in cell viability after 72 hrs by MTS assay; format: functional, cell-based; conditions: NCI-H1650, 72 h
In short: (§1)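 ATCC-sourced cells. H1299, H1650, H1703 and PC-9 were grown in RPMI 1640 with 10% FBS. A549 was grown in high-glucose DMEM with 10% FBS and 1 mM pyruvate. SAEC was grown in BEGM. Cells were seeded at 3 × 10^3 per well (H1650 3.5 × 10^3) and left to attach overnight. Serial dilutions from DMSO stocks were added, 0.1% DMSO final, for 72 h at 37 °C, 5% CO2. Medium was replaced, MTS added, and A490 read after 2 h. IC50 was taken from % viability versus log concentration, 3 experiments.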

NCI-H1299 = assay: Antiproliferative activity against human NCI-H1299 cells expressing FASN assessed as reduction in cell viability after 72 hrs by MTS assay; format: functional, cell-based; conditions: NCI-H1299, 72 h; in short: as §1
NCI-H1703 [2] = assay: Antiproliferative activity against human NCI-H1703 cells expressing FASN assessed as reduction in cell viability after 72 hrs by MTS assay; format: functional, cell-based; conditions: NCI-H1703, 72 h; in short: as §1
[3] = molecular target: Fatty acid synthase (Homo sapiens) (UniProt P49327); assay: Inhibition of FASN in human NCI-H1703 cells expressing FASN assessed as disruption of AKT/FASN positive feedback loop by measuring decrease in AKT expression at 100 uM after 48 hrs by Western immunoblot based densitometric assay relative to control; format: cell-based
In short: (§2)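 PC-9 or H1703 cells were seeded at 8 × 10^5 per 100 mm dish and treated for 48 h at 1 or 5 µM (or 5, 50 and 100 µM). RIPA lysates were BCA-quantified and run on 8% SDS-PAGE, then transferred to PVDF. Blots were probed for FASN, AKT, phospho-AKT S473 and GAPDH and detected by ECL. Bands were quantified by densitometry and normalised to vehicle control.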

[4] = molecular target: Fatty acid synthase (Homo sapiens) (UniProt P49327); assay: Inhibition of FASN in human NCI-H1703 cells expressing FASN assessed as disruption of AKT/FASN positive feedback loop by measuring decrease in FASN expression at 100 uM after 48 hrs by Western immunoblot based densitometric assay relative to control; format: cell-based; in short: as §2
[5] = molecular target: Fatty acid synthase (Homo sapiens) (UniProt P49327); assay: Inhibition of FASN in human PC9 cells harboring FASN expression and EGFR delE746-A750 mutant assessed as disruption of AKT/FASN positive feedback loop by measuring reduction in AKT expression at 100 uM after 48 hrs by Western immunoblot based densitometric assay relative to control; format: cell-based; in short: as §2
[6] = molecular target: Fatty acid synthase (Homo sapiens) (UniProt P49327); assay: Inhibition of FASN in human PC9 cells harboring FASN expression and EGFR delE746-A750 mutant assessed as disruption of AKT/FASN positive feedback loop by measuring reduction in phosphorylated AKT expression at 100 uM after 48 hrs by Western immunoblot based densitometric assay relative to control; format: cell-based; in short: as §2
[7] = molecular target: Fatty acid synthase (Homo sapiens) (UniProt P49327); assay: Inhibition of FASN in human NCI-H1703 cells expressing FASN assessed as disruption of AKT/FASN positive feedback loop by measuring decrease in FASN expression at 5 uM after 48 hrs by Western immunoblot based densitometric assay relative to control; format: cell-based; in short: as §2
[8] = molecular target: Fatty acid synthase (Homo sapiens) (UniProt P49327); assay: Inhibition of FASN in human NCI-H1703 cells expressing FASN assessed as disruption of AKT/FASN positive feedback loop by measuring decrease in phosphorylated AKT expression at 100 uM after 48 hrs by Western immunoblot based densitometric assay relative to control; format: cell-based; in short: as §2
[9] = molecular target: Fatty acid synthase (Homo sapiens) (UniProt P49327); assay: Inhibition of FASN in human NCI-H1703 cells expressing FASN assessed as disruption of AKT/FASN positive feedback loop by measuring decrease in phosphorylated AKT expression at 5 uM after 48 hrs by Western immunoblot based densitometric assay relative to control; format: cell-based; in short: as §2
[10] = molecular target: Fatty acid synthase (Homo sapiens) (UniProt P49327); assay: Inhibition of FASN in human PC9 cells harboring FASN expression and EGFR delE746-A750 mutant assessed as disruption of AKT/FASN positive feedback loop by measuring reduction in phosphorylated AKT expression at 50 uM after 48 hrs by Western immunoblot based densitometric assay relative to control; format: cell-based; in short: as §2
[11] = molecular target: Fatty acid synthase (Homo sapiens) (UniProt P49327); assay: Inhibition of FASN in human NCI-H1703 cells expressing FASN assessed as disruption of AKT/FASN positive feedback loop by measuring decrease in FASN expression at 50 uM after 48 hrs by Western immunoblot based densitometric assay relative to control; format: cell-based; in short: as §2
[12] = molecular target: Fatty acid synthase (Homo sapiens) (UniProt P49327); assay: Inhibition of FASN in human PC9 cells harboring FASN expression and EGFR delE746-A750 mutant assessed as disruption of AKT/FASN positive feedback loop by measuring decrease in FASN expression at 5 uM after 48 hrs by Western immunoblot based densitometric assay relative to control; format: cell-based; in short: as §2
[13] = molecular target: Fatty acid synthase (Homo sapiens) (UniProt P49327); assay: Inhibition of FASN in human NCI-H1703 cells expressing FASN assessed as disruption of AKT/FASN positive feedback loop by measuring decrease in phosphorylated AKT expression at 50 uM after 48 hrs by Western immunoblot based densitometric assay relative to control; format: cell-based; in short: as §2
[14] = molecular target: Fatty acid synthase (Homo sapiens) (UniProt P49327); assay: Inhibition of FASN in human PC9 cells harboring FASN expression and EGFR delE746-A750 mutant assessed as disruption of AKT/FASN positive feedback loop by measuring reduction in AKT expression at 50 uM after 48 hrs by Western immunoblot based densitometric assay relative to control; format: cell-based; in short: as §2
[15] = molecular target: Fatty acid synthase (Homo sapiens) (UniProt P49327); assay: Inhibition of FASN in human NCI-H1703 cells expressing FASN assessed as disruption of AKT/FASN positive feedback loop by measuring decrease in AKT expression at 50 uM after 48 hrs by Western immunoblot based densitometric assay relative to control; format: cell-based; in short: as §2
NCI-H1703 [16] = assay: Induction of apoptosis in human NCI-H1703 cells expressing FASN assessed as cell death at 5 to 100 uM after 72 hrs by Annexin-V FITC staining/PI-based flow cytometry; format: functional
[17] = molecular target: Fatty acid synthase (Homo sapiens) (UniProt P49327); assay: Inhibition of FASN in human PC9 cells harboring FASN expression and EGFR delE746-A750 mutant assessed as disruption of AKT/FASN positive feedback loop by measuring decrease in FASN expression at 100 uM after 48 hrs by Western immunoblot based densitometric assay relative to control; format: cell-based; in short: as §2
[18] = molecular target: Fatty acid synthase (Homo sapiens) (UniProt P49327); assay: Inhibition of FASN in human PC9 cells harboring FASN expression and EGFR delE746-A750 mutant assessed as disruption of AKT/FASN positive feedback loop by measuring reduction in phosphorylated AKT expression at 5 uM after 48 hrs by Western immunoblot based densitometric assay relative to control; format: cell-based; in short: as §2
[19] = molecular target: Fatty acid synthase (Homo sapiens) (UniProt P49327); assay: Inhibition of FASN in human NCI-H1703 cells expressing FASN assessed as disruption of AKT/FASN positive feedback loop by measuring decrease in AKT expression at 5 uM after 48 hrs by Western immunoblot based densitometric assay relative to control; format: cell-based; in short: as §2
[20] = molecular target: Fatty acid synthase (Homo sapiens) (UniProt P49327); assay: Inhibition of FASN in human PC9 cells harboring FASN expression and EGFR delE746-A750 mutant assessed as disruption of AKT/FASN positive feedback loop by measuring decrease in FASN expression at 50 uM after 48 hrs by Western immunoblot based densitometric assay relative to control; format: cell-based; in short: as §2
[21] = molecular target: Fatty acid synthase (Homo sapiens) (UniProt P49327); assay: Inhibition of full length human FASN transfected in HeLa cell lysates at 10 uM using acetyl Co-A/malonyl Co-A as substrate preincubated with enzyme for 2 hrs followed by substrate addition measured after 10 mins in presence of NADPH by microplate reader analysis; format: subcellular; conditions: Lysate
In short: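 Human FASN was made by in vitro translation from a FASN plasmid. Lysate was diluted 3:7 in 100 mM potassium phosphate, pH 6.5, 1 mM EDTA. It was preincubated with compound (10 µM final) for 2 h at 37 °C. Buffer containing acetyl-CoA (55 µM) and NADPH (330 µM) was added, then the reaction was started with malonyl-CoA (500 µM stock). A340 was read at 0 and 10 min; triplicates.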

PC-9 = assay: Induction of apoptosis in human PC9 cells harboring FASN expression and EGFR delE746-A750 mutant assessed as cell death at 5 to 100 uM after 72 hrs by Annexin-V FITC/PI staining-based flow cytometry; format: functional
[22] = molecular target: Fatty acid synthase (Homo sapiens) (UniProt P49327); assay: Inhibition of FASN in human PC9 cells harboring FASN expression and EGFR delE746-A750 mutant assessed as disruption of AKT/FASN positive feedback loop by measuring reduction in AKT expression at 5 uM after 48 hrs by Western immunoblot based densitometric assay relative to control; format: cell-based; in short: as §2

Chain of Fatty acid synthase (Homo sapiens) (P49327 whole entry, looked up): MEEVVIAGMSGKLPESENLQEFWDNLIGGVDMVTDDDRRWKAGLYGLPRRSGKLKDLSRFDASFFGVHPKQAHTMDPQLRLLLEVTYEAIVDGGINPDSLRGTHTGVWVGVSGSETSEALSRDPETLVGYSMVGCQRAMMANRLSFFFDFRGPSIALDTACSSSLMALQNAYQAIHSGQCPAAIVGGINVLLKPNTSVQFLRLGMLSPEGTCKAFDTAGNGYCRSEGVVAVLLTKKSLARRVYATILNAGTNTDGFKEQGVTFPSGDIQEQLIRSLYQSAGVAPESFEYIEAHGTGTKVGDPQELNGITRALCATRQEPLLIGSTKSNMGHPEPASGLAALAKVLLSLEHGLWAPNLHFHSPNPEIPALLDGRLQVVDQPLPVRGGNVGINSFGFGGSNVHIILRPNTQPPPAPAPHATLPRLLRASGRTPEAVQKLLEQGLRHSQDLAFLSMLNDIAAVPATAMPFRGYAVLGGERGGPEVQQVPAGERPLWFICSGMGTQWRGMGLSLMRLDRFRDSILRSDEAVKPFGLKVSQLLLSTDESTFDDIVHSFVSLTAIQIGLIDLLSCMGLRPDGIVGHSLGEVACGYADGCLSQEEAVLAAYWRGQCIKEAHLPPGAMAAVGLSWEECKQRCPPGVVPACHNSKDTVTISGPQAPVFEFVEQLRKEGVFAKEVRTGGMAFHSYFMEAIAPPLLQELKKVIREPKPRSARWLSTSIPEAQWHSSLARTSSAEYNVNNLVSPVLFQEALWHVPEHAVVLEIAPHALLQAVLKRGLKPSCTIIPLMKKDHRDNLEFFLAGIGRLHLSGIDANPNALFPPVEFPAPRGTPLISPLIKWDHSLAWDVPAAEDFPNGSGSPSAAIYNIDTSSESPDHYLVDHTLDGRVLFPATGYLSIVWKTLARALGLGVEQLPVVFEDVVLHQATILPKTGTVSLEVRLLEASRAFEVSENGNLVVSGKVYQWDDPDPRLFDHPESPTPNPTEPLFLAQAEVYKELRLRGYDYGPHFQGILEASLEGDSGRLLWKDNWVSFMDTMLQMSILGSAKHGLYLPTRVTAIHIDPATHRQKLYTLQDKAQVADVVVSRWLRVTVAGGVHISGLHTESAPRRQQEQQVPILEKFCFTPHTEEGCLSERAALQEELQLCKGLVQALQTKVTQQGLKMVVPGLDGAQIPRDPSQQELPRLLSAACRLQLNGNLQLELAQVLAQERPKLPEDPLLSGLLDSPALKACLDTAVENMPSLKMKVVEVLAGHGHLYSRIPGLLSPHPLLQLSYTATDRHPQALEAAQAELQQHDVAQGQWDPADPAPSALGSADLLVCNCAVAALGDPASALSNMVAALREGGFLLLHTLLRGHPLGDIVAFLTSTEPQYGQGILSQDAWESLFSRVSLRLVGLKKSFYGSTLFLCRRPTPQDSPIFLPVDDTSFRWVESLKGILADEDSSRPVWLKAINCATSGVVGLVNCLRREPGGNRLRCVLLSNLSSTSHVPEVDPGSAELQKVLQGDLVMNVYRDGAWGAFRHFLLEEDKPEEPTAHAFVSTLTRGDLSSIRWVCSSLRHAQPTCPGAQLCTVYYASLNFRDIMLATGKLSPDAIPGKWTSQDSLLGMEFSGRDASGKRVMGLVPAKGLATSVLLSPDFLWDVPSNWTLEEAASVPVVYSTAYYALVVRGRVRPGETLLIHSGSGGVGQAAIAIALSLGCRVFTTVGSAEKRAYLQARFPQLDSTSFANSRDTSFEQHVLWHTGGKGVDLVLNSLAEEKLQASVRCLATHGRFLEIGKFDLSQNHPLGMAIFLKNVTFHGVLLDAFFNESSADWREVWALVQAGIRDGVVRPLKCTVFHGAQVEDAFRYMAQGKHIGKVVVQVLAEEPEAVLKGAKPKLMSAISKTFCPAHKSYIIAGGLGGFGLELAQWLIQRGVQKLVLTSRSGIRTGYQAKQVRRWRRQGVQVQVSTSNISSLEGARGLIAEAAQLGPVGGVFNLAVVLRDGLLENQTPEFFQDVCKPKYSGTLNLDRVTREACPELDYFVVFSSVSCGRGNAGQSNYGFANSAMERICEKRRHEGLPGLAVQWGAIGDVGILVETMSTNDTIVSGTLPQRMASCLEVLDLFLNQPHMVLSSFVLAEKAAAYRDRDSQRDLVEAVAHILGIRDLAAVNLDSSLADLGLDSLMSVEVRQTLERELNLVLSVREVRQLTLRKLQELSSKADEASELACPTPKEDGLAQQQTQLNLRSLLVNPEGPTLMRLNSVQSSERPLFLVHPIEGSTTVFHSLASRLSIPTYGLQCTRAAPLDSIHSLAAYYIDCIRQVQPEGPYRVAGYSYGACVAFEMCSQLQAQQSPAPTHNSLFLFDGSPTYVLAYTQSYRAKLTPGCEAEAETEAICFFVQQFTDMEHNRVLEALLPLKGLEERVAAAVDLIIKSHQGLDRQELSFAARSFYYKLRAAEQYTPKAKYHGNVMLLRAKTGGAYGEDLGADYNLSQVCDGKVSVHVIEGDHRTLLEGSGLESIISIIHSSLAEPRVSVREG

With `O=C(Oc1cccc(/C=C/c2ccccc2)c1)c1cc(O)c(O)c(O)c1` as the compound, how does the inhibition at 25 µM (NCI-H1703 [1]) read?
Its inhibition at 25 µM is < 50%.

What does the source list for `O=C(Oc1ccc(/C=C/c2cccc(OC(=O)c3ccc(O)c(O)c3)c2)cc1)c1ccc(O)c(O)c1`?
IC50 (NCI-H1650): 14.1 µM; IC50 (NCI-H1299): 11 µM; IC50 (NCI-H1703 [2]): 8.9 µM; inhibition at 25 µM (NCI-H1703 [1]): > 50%

Which results are given for `O=C(Oc1ccc(Cc2ccc(OC(=O)c3cc(O)c(O)c(O)c3)cc2)cc1)c1cc(O)c(O)c(O)c1`?
IC50 (NCI-H1650): 49.7 µM; IC50 (NCI-H1299): 8.6 µM; IC50 (NCI-H1703 [2]): 6.2 µM; inhibition at 25 µM (NCI-H1703 [1]): > 50%

`COc1cc(C(=O)Oc2ccc(/C=C/c3cccc(OC(=O)c4cc(OC)c(OC)c(OC)c4)c3)cc2)cc(OC)c1OC` was tested. Which Ratio [3] did it give?
The Ratio was 1.

And the Ratio [4]?
The Ratio was 1.05.

What about the Ratio [5] of the same compound?
The Ratio was 0.98.

What about the Ratio [6] of the same compound?
Its Ratio is 0.88.

And the Ratio [7]?
Its Ratio is 1.05.

What about the Ratio [8] of the same compound?
The Ratio was 0.73.

And the Ratio [9]?
Its Ratio is 0.97.

And the Ratio [10]?
Its Ratio is 0.95.

And the Ratio [11]?
Its Ratio is 1.12.

What about the Ratio [12] of the same compound?
Its Ratio is 0.99.

What about the Ratio [13] of the same compound?
The Ratio was 0.82.

And the Ratio [14]?
Its Ratio is 1.01.

What about the Ratio [15] of the same compound?
The Ratio was 0.99.

What about the Activity (NCI-H1703 [16]) of the same compound?
Its Activity is “inactive”.

And the Ratio [17]?
The Ratio was 1.04.

What about the Ratio [18] of the same compound?
The Ratio was 1.02.

And the Ratio [19]?
The Ratio was 1.09.

What about the Ratio [20] of the same compound?
The Ratio was 1.01.

What about the inhibition [21] of the same compound?
Its inhibition is “inactive”.

What about the Activity (PC-9) of the same compound?
Its Activity is “inactive”.

What about the Ratio [22] of the same compound?
The Ratio was 0.99.

And the inhibition at 25 µM (NCI-H1703 [1])?
Its inhibition at 25 µM is < 50%.

With `O=C(Oc1ccc(/C=C/c2ccccc2)cc1)c1cc(O)c(O)c(O)c1` as the compound, how does the IC50 (NCI-H1650) read?
Its IC50 is 16 µM.

And the IC50 (NCI-H1299)?
The IC50 was 8.5 µM.

And the IC50 (NCI-H1703 [2])?
Its IC50 is 11.2 µM.

What about the inhibition at 25 µM (NCI-H1703 [1]) of the same compound?
The inhibition at 25 µM was > 50%.

`COc1cc(C(=O)Oc2ccc(Cc3ccc(OC(=O)c4cc(OC)c(OC)c(OC)c4)cc3)cc2)cc(OC)c1OC` was tested. Which inhibition at 25 µM (NCI-H1703 [1]) did it give?
Its inhibition at 25 µM is < 50%.
